Assay results as given in ChEMBL document CHEMBL1135529, “New inhibitors of bacterial protein synthesis from a combinatorial library of macrocycles” (J Med Chem, 2002).
pIC50: −log10 of the molar value. ≈ marks a conversion by molar mass, not a printed value. Each block holds one compound with its values, some of them ahead of it.

Key:
Format in all cases: functional
Escherichia coli [1] = experiment: Inhibition of cell free transcription/translation by Escherichia coli s30 bacterial extract.
Procedure, shortened: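 Coupled transcription/translation in E. coli S30 extract with pBest Luc plasmid (0.125 μg/μL stock), S30 premix and complete amino acid mix (1 mM each, 10× stock). 35 min at 37 °C, then luciferase read by luminescence. IC50 = concentration reducing luciferase activity to 50% of control; compounds HPLC-purified before IC50 determination.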

Escherichia coli [2] = experiment: In vitro minimum inhibition concentration against Escherichia coli D21f2, LPS mutant; Range is from 25-50.
Procedure, shortened: (§1)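 Broth microdilution in duplicate. Overnight culture added to compound in 2.5% DMSO in water; final inoculum about 10²–10³ CFU/well. Growth relative to no-compound control read as A595 after 20–24 h at 37 °C. MIC reported as a range: complete inhibition at the upper concentration, viable cells at the lower. Top concentration 100 μM.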

[3] = In vitro inhibition of translation in luciferase SP6 control plasmid
Procedure, shortened: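 Luciferase mRNA transcribed from SP6 plasmid with SP6 RNA polymerase, then translated in E. coli S30 extract for linear templates with S30 premix and complete amino acid mix (1 mM each, 10× stock). 90 min at 37 °C; functional luciferase detected by luminescence. IC50 = concentration reducing luciferase activity to 50% of control.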

Escherichia coli [4] = experiment: In vitro minimum inhibition concentration against Escherichia coli K-12, wild type.; procedure, shortened: as §1
Escherichia coli [5] = experiment: In vitro minimum inhibition concentration against Escherichia coli KZM120, pump mutant.; procedure, shortened: as §1
Escherichia coli [6] = experiment: In vitro minimum inhibition concentration against Escherichia coli Ram195, pump mutant.; procedure, shortened: as §1
Escherichia coli [7] = experiment: In vitro minimum inhibition concentration against Escherichia coli D21f2, LPS mutant; Range is from 12-25.; procedure, shortened: as §1
Escherichia coli [8] = experiment: In vitro minimum inhibition concentration against Escherichia coli D21f2, LPS mutant; Range is from 25-50; procedure, shortened: as §1
Escherichia coli [9] = experiment: In vitro minimum inhibition concentration against Escherichia coli Ram195, pump mutant; Range is from 50-100.; procedure, shortened: as §1
Escherichia coli [10] = experiment: In vitro minimum inhibition concentration against Escherichia coli K-12, wild type; Range is from 50-100.; procedure, shortened: as §1
Escherichia coli [11] = experiment: In vitro minimum inhibition concentration against Escherichia coli KZM120, pump mutant; Range is from 50-100.; procedure, shortened: as §1

SMILES: NC(N)=NCCC[C@H]1COc2ccc(NC(=O)CNC(=O)c3ccc4nc(O)c(O)nc4c3)cc2C(=O)NC[C@@H](N)C(=O)N[C@@H](Cc2ccc(N)cc2)C(=O)N1
pIC50 (Escherichia coli [1]): 4.30

SMILES: Cc1nc2ccc(C(=O)Nc3ccc4c(c3)C(=O)NC[C@@H](N)C(=O)N[C@@H](Cc3ccc(N)cc3)C(=O)N[C@@H](CCCN=C(N)N)CO4)cc2nc1C
pIC50 (Escherichia coli [1]): < 4.00

SMILES: NC(N)=NCCC[C@H]1COc2ccc(NC(=O)c3ccc4nc(O)c(O)nc4c3)cc2C(=O)NC[C@@H](N)C(=O)N[C@@H](Cc2cccnc2)C(=O)N1
pIC50 (Escherichia coli [1]): 4.30

SMILES: Cn1c(=O)c(=O)n(C)c2cc(C(=O)Nc3ccc4c(c3)C(=O)NC[C@@H](N)C(=O)N[C@@H](Cc3ccc(N)cc3)C(=O)N[C@@H](CCCN=C(N)N)CO4)ccc21
pIC50 (Escherichia coli [1]): < 4.00

SMILES: NC(N)=NCCC[C@H]1COc2ccc(NS(=O)(=O)c3ccc4nc(O)c(O)nc4c3)cc2C(=O)NC[C@@H](N)C(=O)N[C@@H](Cc2ccc(N)cc2)C(=O)N1
pIC50 (Escherichia coli [1]): 4.21

SMILES: NC(N)=NCCC[C@H]1COc2ccc(NC(=O)c3cc4nc(O)c(O)nc4cc3[N+](=O)[O-])cc2C(=O)NC[C@@H](N)C(=O)N[C@@H](Cc2ccc(N)cc2)C(=O)N1
pIC50 (Escherichia coli [1]): < 4.00

SMILES: NC(N)=NCCC[C@H]1COc2ccc(NC(=O)c3ccc4ccccc4n3)cc2C(=O)NC[C@@H](N)C(=O)N[C@@H](Cc2ccc(N)cc2)C(=O)N1
pIC50 (Escherichia coli [1]): < 4.00

SMILES: CN(CC(=O)Nc1ccc2c(c1)C(=O)NC[C@@H](N)C(=O)N[C@@H](Cc1ccc(N)cc1)C(=O)N[C@@H](CCCN=C(N)N)CO2)C(=O)c1ccc2nc(O)c(O)nc2c1
pIC50 (Escherichia coli [1]): < 4.00

SMILES: NCCCC[C@H]1COc2ccc(NC(=O)c3ccc4nc(O)c(O)nc4c3)cc2C(=O)NC[C@@H](N)C(=O)N[C@@H](Cc2ccccc2)C(=O)N1
pIC50 (Escherichia coli [1]): 4.40 | pIC50 [3]: 4.30 | MIC (Escherichia coli [4]): > 100 µM | MIC (Escherichia coli [5]): > 100 µM | MIC (Escherichia coli [7]): 25 µM (≈ 16.8 µg/mL) | MIC (Escherichia coli [6]): > 100 µM

SMILES: NC(N)=NCCC[C@H]1COc2ccc(NC(=O)CCCCCNC(=O)c3ccc4nc(O)c(O)nc4c3)cc2C(=O)NC[C@@H](N)C(=O)N[C@@H](Cc2ccc(N)cc2)C(=O)N1
pIC50 (Escherichia coli [1]): 4.48

SMILES: NC(N)=NCCC[C@H]1COc2ccc(NC(=O)CCCNC(=O)c3ccc4nc(O)c(O)nc4c3)cc2C(=O)NC[C@@H](N)C(=O)N[C@@H](Cc2ccc(N)cc2)C(=O)N1
pIC50 (Escherichia coli [1]): 4.12

SMILES: NC(N)=NCCC[C@H]1COc2ccc(NC(=O)c3ccc4cccnc4c3)cc2C(=O)NC[C@@H](N)C(=O)N[C@@H](Cc2ccc(N)cc2)C(=O)N1
pIC50 (Escherichia coli [1]): < 4.00

SMILES: NC(N)=NCCC[C@H]1COc2ccc(NC(=O)c3ccc4ccccc4c3)cc2C(=O)NC[C@@H](N)C(=O)N[C@@H](Cc2ccc(N)cc2)C(=O)N1
pIC50 (Escherichia coli [1]): < 4.00

Stronger by pIC50 (Escherichia coli [1]), values ahead:

MIC (Escherichia coli [2]): 50 µM (≈ 35.7 µg/mL) | pIC50 (Escherichia coli [1]): 4.60 | pIC50 [3]: 4.30 | MIC (Escherichia coli [4]): > 100 µM | MIC (Escherichia coli [5]): > 100 µM | MIC (Escherichia coli [6]): > 100 µM
SMILES: NC(N)=NCCC[C@H]1COc2ccc(NC(=O)c3ccc4nc(O)c(O)nc4c3)cc2C(=O)NC[C@@H](N)C(=O)N[C@@H](Cc2ccc(O)cc2)C(=O)N1

pIC50 (Escherichia coli [1]): 4.77 | pIC50 [3]: 4.60 | MIC (Escherichia coli [4]): > 100 µM | MIC (Escherichia coli [5]): > 100 µM | MIC (Escherichia coli [7]): 25 µM (≈ 17.8 µg/mL) | MIC (Escherichia coli [6]): > 100 µM
SMILES: NC(N)=NCCC[C@@H]1COc2ccc(NC(=O)c3ccc4nc(O)c(O)nc4c3)cc2C(=O)NC[C@H](N)C(=O)N[C@H](Cc2ccc(N)cc2)C(=O)N1

pIC50 (Escherichia coli [1]): 4.80 | pIC50 [3]: 4.89 | MIC (Escherichia coli [8]): 50 µM (≈ 35.7 µg/mL) | MIC (Escherichia coli [4]): > 100 µM | MIC (Escherichia coli [5]): > 100 µM | MIC (Escherichia coli [6]): > 100 µM
SMILES: NC(N)=NCCC[C@H]1COc2ccc(NC(=O)c3ccc4nc(O)c(O)nc4c3)cc2C(=O)NC[C@@H](N)C(=O)N[C@@H](Cc2ccc(N)cc2)C(=O)N1

pIC50 (Escherichia coli [1]): 5.52
SMILES: NC(N)=NCCC[C@H]1COc2ccc(NC(=O)CCNC(=O)c3ccc4nc(O)c(O)nc4c3)cc2C(=O)NC[C@@H](N)C(=O)N[C@@H](Cc2ccc(N)cc2)C(=O)N1

MIC (Escherichia coli [2]): 50 µM (≈ 34.9 µg/mL) | pIC50 (Escherichia coli [1]): 4.92 | MIC (Escherichia coli [9]): 100 µM (≈ 69.9 µg/mL) | MIC (Escherichia coli [10]): 100 µM (≈ 69.9 µg/mL) | MIC (Escherichia coli [11]): 100 µM (≈ 69.9 µg/mL)
SMILES: NC(N)=NCCC[C@@H]1COc2ccc(NC(=O)c3ccc4nc(O)c(O)nc4c3)cc2C(=O)NC[C@H](N)C(=O)N[C@H](Cc2ccccc2)C(=O)N1

pIC50 (Escherichia coli [1]): 4.82 | pIC50 [3]: 4.46 | MIC (Escherichia coli [4]): > 100 µM | MIC (Escherichia coli [5]): > 100 µM | MIC (Escherichia coli [7]): 25 µM (≈ 17.9 µg/mL) | MIC (Escherichia coli [6]): > 100 µM
SMILES: NC(N)=NCCC[C@@H]1COc2ccc(NC(=O)c3ccc4nc(O)c(O)nc4c3)cc2C(=O)NC[C@H](N)C(=O)N[C@H](Cc2ccc(O)cc2)C(=O)N1

pIC50 (Escherichia coli [1]): 4.70
SMILES: NC(N)=NCCC[C@@H]1COc2ccc(NC(=O)c3ccc4nc(O)c(O)nc4c3)cc2C(=O)NC[C@@H](N)C(=O)N[C@H](Cc2cccnc2)C(=O)N1

pIC50 (Escherichia coli [1]): 5.70
SMILES: Cc1cc2nc(O)c(O)nc2cc1S(=O)(=O)Nc1ccc2c(c1)C(=O)NC[C@@H](N)C(=O)N[C@@H](Cc1ccc(N)cc1)C(=O)N[C@@H](CCCN=C(N)N)CO2

pIC50 (Escherichia coli [1]): 7.40 | pIC50 [3]: 7.10
SMILES: NC[C@H]1O[C@H](O[C@H]2[C@H](O)[C@@H](O[C@H]3O[C@H](CO)[C@@H](O)[C@H](N)[C@H]3O)[C@H](N)C[C@@H]2N)[C@H](O)[C@@H](O)[C@@H]1O [KANAMYCIN]
